From ChEMBL document CHEMBL4017509, “A Dual Modulator of Farnesoid X Receptor and Soluble Epoxide Hydrolase To Counter Nonalcoholic Steatohepatitis” (J Med Chem, 2017)
Active and inactive are the calls of the source. The rule behind the calls is not given here.

Tests used:
[1] = target: T1, Bile acid receptor (Homo sapiens) (UniProt Q96RI1); test: Transactivation of FXR in human HepG2 cells assessed as SREBP1c mRNA expression at 1 uM after 8 to 16 hrs by SYBR green based qRT-PCR analysis relative to DMSO control; type: cell-based
T1 sequence (whole entry): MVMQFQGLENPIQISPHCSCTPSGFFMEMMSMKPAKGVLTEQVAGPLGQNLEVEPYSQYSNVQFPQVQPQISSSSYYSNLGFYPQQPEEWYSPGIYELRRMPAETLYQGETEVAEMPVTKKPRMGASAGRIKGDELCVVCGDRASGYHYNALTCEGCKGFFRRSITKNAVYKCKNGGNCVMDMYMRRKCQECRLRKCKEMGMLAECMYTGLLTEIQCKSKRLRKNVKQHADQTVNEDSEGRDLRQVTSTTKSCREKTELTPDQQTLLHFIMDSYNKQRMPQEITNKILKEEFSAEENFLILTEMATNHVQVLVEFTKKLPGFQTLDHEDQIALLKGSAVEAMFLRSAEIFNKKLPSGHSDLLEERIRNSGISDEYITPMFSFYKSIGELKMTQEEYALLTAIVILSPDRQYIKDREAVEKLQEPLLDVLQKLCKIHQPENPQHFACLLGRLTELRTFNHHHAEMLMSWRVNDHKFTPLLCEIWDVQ
Outline: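 HepG2 cells incubated with test compound (0.1 and 1 μM) or 0.1% DMSO for 8 or 16 h, washed in cold PBS, RNA extracted; target mRNA by SYBR Green qRT-PCR, duplicate samples, ≥4 independent experiments; comparative ΔΔCt with GAPDH reference, vehicle set as 100%.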

MDM = test: Effect on IL-10 levels in LPS-stimulated primary human MDM at 0.01 uM after 16 hrs by cytometric bead array method; type: functional, cell-based
Outline: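 Blood monocytes isolated by dextran sedimentation and Nycoprep gradient, adherence-selected 1 h, differentiated with GM-CSF 10 ng/mL for 7 days plus IFNγ 10 ng/mL for last 48 h. Stimulated with LPS 100 ng/mL plus compound for 16 h; supernatant IL-10 and IL-12p70 measured by cytometric bead array flow cytometry.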

Liver [2] = test: Drug metabolism in Sprague-Dawley rat liver microsomes assessed as N-(4-Amino-2-chlorobenzyl)-4-(tert-butyl)benzamide formation at 10 uM preincubated with NADPH regenerating system for 5 mins followed by addition of liver microsomes by LC-MS/MS method; type: ADME, microsome
Liver [3] = test: Drug metabolism in Sprague-Dawley rat liver microsomes assessed as 4-tert-butyl-N-(2-chloro-4-(methylsulfonamido)benzyl)-3-hydroxybenzamide formation at 10 uM preincubated with NADPH regenerating system for 5 mins followed by addition of liver microsomes by LC-MS/MS method; type: ADME, microsome
Liver [4] = test: Drug metabolism in Sprague-Dawley rat liver microsomes assessed as N-(2-chloro-4-(methylsulfonamido)benzyl)-4-(1-hydroxy-2-methylpropan-2-yl)benzamide formation at 10 uM preincubated with NADPH regenerating system for 5 mins followed by addition of liver microsomes by LC-MS/MS method; type: ADME, microsome
[5] = target: T2, Bifunctional epoxide hydrolase 2 (Homo sapiens) (UniProt P34913); conditions: 0.01 uM
T2 sequence (whole entry): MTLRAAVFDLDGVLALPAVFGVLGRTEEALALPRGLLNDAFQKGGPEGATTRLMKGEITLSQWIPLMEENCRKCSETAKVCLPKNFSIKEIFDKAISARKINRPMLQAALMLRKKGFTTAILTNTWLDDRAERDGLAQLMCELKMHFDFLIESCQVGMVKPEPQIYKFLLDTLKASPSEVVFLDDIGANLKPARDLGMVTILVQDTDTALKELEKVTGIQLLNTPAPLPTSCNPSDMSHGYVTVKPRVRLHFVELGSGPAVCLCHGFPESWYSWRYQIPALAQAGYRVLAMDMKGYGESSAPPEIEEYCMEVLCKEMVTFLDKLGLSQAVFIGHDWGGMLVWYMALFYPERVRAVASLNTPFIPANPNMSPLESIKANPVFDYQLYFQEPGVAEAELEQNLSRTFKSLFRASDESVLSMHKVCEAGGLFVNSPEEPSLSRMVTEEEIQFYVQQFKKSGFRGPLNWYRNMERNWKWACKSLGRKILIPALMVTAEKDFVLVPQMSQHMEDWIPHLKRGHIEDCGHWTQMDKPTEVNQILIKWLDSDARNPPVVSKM

CC(C)(C)c1ccc(C(=O)NCc2ccc(NS(C)(=O)=O)cc2Cl)cc1
Activity [1]: 36% | Activity (MDM): inactive | Drug metabolism (Liver [2]): Metabolite_Detected | Drug metabolism (Liver [3]): Metabolite_Notdetected | Drug metabolism (Liver [4]): Metabolite_Detected | inhibition [5]: inactive
